From paper PMC10582678 (Clinical and Translational Science, 2023)
“Also recorded” adds a separate entry of the source.

Experiments:
[1] = Plasma pharmacokinetics, food effect; type: in vivo, human; settings: 600 mg; for half-life / Tmax: human, plasma, oral; for half-life: T1/2, 600 mg, mean ± SD; for Tmax: median (min, max)
Procedure, shortened: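 This was a randomized, open-label, two-period crossover in 12 healthy subjects. Each received one oral 600 mg dose fasted then fed, or the reverse, with a 7-day washout. Drug was quantified by validated HPLC-tandem accurate mass spectrometry (calibration 5.00–5000 ng/mL). Parameters came from noncompartmental analysis.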

BTK = BTK (Homo sapiens, UniProt Q06187); assay: BTK receptor occupancy in peripheral blood monocytes; type: in vivo
Chain of BTK (Q06187 whole entry): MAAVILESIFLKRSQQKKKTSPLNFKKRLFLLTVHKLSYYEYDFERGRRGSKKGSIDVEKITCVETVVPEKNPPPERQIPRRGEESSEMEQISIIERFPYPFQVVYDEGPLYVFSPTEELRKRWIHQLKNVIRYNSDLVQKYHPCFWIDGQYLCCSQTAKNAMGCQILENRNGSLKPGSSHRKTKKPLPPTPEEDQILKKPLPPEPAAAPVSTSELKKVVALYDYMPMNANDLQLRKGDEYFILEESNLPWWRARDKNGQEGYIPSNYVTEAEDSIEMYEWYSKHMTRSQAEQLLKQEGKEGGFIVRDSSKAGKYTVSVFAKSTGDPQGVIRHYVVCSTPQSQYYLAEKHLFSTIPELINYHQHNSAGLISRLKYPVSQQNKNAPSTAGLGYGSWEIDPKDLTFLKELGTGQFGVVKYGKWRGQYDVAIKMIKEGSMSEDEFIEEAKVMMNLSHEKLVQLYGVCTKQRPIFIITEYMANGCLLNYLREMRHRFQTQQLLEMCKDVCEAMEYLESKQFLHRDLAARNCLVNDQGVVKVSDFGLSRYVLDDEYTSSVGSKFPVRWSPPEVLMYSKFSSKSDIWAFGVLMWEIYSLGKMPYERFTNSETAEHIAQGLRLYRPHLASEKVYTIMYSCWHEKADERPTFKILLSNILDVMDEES
Procedure, shortened: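 Peripheral blood was sampled from healthy adult Chinese subjects given oral test compound or placebo. In the multiple-dose part, samples were taken at 0, 12, 24 and 168 h after the first dose (day 1) and at 0 and 12 h after the last dose (day 10). In the food-effect part, samples were taken at 0, 12, 24 and 120 h postdose. BTK occupancy was measured by validated ELISA (sensitivity 1.784 ng/mL). Negative placebo values were set to 0.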

[2] = Safety, adverse events, single ascending dose; type: in vivo, human; settings: for AEs / Decreased leukocyte count / Decreased neutrophil count / Increased ALT / Increased blood cholesterol / Increased blood triglycerides / Abdominal discomfort / Constipation / Decreased lymphocyte count / Dermatitis allergic / Dyspepsia / Increased AST / Increased blood bilirubin / Increased blood creatinine / Lethargy / Mouth ulceration / Oropharyngeal pain / Sinus arrythmia / Treatment discontinuation due to AEs / Upper respiratory tract infection: n (%)
Procedure, shortened: (§1)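 Safety was monitored by vital signs, clinical laboratory tests, physical examination, 12-lead ECG, AEs and SAEs. AEs were coded with MedDRA 23.1 and graded by CTCAE 5.0. Subjects were discharged 6 days after the last dose, with a follow-up visit 8–14 days after the last dose. The safety set comprised randomized subjects who received active drug or placebo and had post-dose safety data.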

[3] = Safety, adverse events, whole study; type: in vivo, human
Procedure, shortened: as §1

[4] = Preclinical safety in rats; type: in vivo; settings: stated in introduction
[5] = Preclinical safety in beagles; type: in vivo; settings: stated in introduction
[6] = 27 subjects who received SAD 100 to 800 mg
[7] = among 57 subjects who received SN1011

In the case of N#CN1C[C@H](n2nc(-c3ccc(Oc4ccc(Cl)cn4)cc3)c(C(N)=O)c2N)CCC12CC2 [SN1011, 5-amino-3-(4-((5-chloro-2-pyridinyl)oxy)phenyl)-1-((6R)-4-cyano-4-azaspiro[2.5]octan-6-yl)-1H-pyrazole-4-carboxamide], the “AUC0-inf, Geometric Mean Ratio” value ([1]; fed state to fasted state) is reported as 93.76%, the “AUC0-t, Geometric Mean Ratio” value ([1]; fed state to fasted state) is reported as 92.79% and the “Cmax, Geometric Mean Ratio” value ([1]; fed state to fasted state) is reported as 97.08%. The half-life ([1]; Fasted) was 24.3 ± 8.7 h, the half-life ([1]; Fed) was 26.6 ± 13.3 h and the Tmax ([1]; Fasted) was 4 h. For the same molecule, the Tmax ([1]; Fed) was 6 h, the BTK receptor occupancy (BTK; MAD groups, 10 days of continuous q.d. administration of 400 and 600 mg) was “above 80%” and the BTK receptor occupancy (BTK; over 24 h after single administration of 600 mg, fasted and fed states) was “above 83%”. For the same molecule, the blood triglycerides increased [2, 6] was 18.5%, the neutrophil count decreased [2, 6] was 14.8% and the “number of AEs” value [2, 6] was 13. For the same molecule, the “subjects who experienced AEs” value [2, 6] was 33.3%, the “white blood cell count decreased” value [2, 6] was 7.4% and the AEs ([2]; SAD 100 mg, any grade) was 0. The Decreased leukocyte count ([2]; SAD 100 mg, any grade) was 0, the Decreased neutrophil count ([2]; SAD 100 mg, any grade) was 0 and the “Increased ALT” value ([2]; SAD 100 mg, any grade) was 0. It also gave an Increased blood cholesterol ([2]; SAD 100 mg, any grade) of 0, an Increased blood triglycerides ([2]; SAD 100 mg, any grade) of 0 and an Abdominal discomfort ([2]; SAD 100 mg) of 0. It also gave a Constipation ([2]; SAD 100 mg) of 0, a Decreased lymphocyte count ([2]; SAD 100 mg) of 0 and a Dermatitis allergic ([2]; SAD 100 mg) of 0. For the same molecule, the Dyspepsia ([2]; SAD 100 mg) was 0, the “Increased AST” value ([2]; SAD 100 mg) was 0 and the Increased blood bilirubin ([2]; SAD 100 mg) was 0. The Increased blood creatinine ([2]; SAD 100 mg) was 0, the Lethargy ([2]; SAD 100 mg) was 0 and the Mouth ulceration ([2]; SAD 100 mg) was 0. For the same molecule, the Oropharyngeal pain ([2]; SAD 100 mg) was 0, the Sinus arrythmia ([2]; SAD 100 mg) was 0 and the “Treatment discontinuation due to AEs” value ([2]; SAD 100 mg) was 0. The “Upper respiratory tract infection” value ([2]; SAD 100 mg) was 0, the AEs ([2]; SAD 200 mg, any grade) was 2 (33.3) and the Decreased leukocyte count ([2]; SAD 200 mg, any grade) was 0. The Decreased neutrophil count ([2]; SAD 200 mg, any grade) was 0, the “Increased ALT” value ([2]; SAD 200 mg, any grade) was 1 (16.7) and the Increased blood cholesterol ([2]; SAD 200 mg, any grade) was 1 (16.7). The Increased blood triglycerides ([2]; SAD 200 mg, any grade) was 2 (33.3), the Abdominal discomfort ([2]; SAD 200 mg) was 0 and the Constipation ([2]; SAD 200 mg) was 0. It also gave a Decreased lymphocyte count ([2]; SAD 200 mg) of 0, a Dermatitis allergic ([2]; SAD 200 mg) of 0 and a Dyspepsia ([2]; SAD 200 mg) of 0. The “Increased AST” value ([2]; SAD 200 mg) was 0, the Increased blood bilirubin ([2]; SAD 200 mg) was 0 and the Increased blood creatinine ([2]; SAD 200 mg) was 0. It also gave a Lethargy ([2]; SAD 200 mg) of 0, a Mouth ulceration ([2]; SAD 200 mg) of 0 and an Oropharyngeal pain ([2]; SAD 200 mg) of 0. For the same molecule, the Sinus arrythmia ([2]; SAD 200 mg) was 0, the “Treatment discontinuation due to AEs” value ([2]; SAD 200 mg) was 0 and the “Upper respiratory tract infection” value ([2]; SAD 200 mg) was 0. The AEs ([2]; SAD 400 mg, any grade) was 2 (33.3), the Decreased leukocyte count ([2]; SAD 400 mg, any grade) was 0 and the Decreased neutrophil count ([2]; SAD 400 mg, any grade) was 0. For the same molecule, the “Increased ALT” value ([2]; SAD 400 mg, any grade) was 0, the Increased blood cholesterol ([2]; SAD 400 mg, any grade) was 0 and the Increased blood triglycerides ([2]; SAD 400 mg, any grade) was 2 (33.3). For the same molecule, the Abdominal discomfort ([2]; SAD 400 mg) was 0, the Constipation ([2]; SAD 400 mg) was 0 and the Decreased lymphocyte count ([2]; SAD 400 mg) was 0. For the same molecule, the Dermatitis allergic ([2]; SAD 400 mg) was 0, the Dyspepsia ([2]; SAD 400 mg) was 0 and the “Increased AST” value ([2]; SAD 400 mg) was 0. For the same molecule, the Increased blood bilirubin ([2]; SAD 400 mg) was 0, the Increased blood creatinine ([2]; SAD 400 mg) was 0 and the Lethargy ([2]; SAD 400 mg) was 0. For the same molecule, the Mouth ulceration ([2]; SAD 400 mg) was 0, the Oropharyngeal pain ([2]; SAD 400 mg) was 0 and the Sinus arrythmia ([2]; SAD 400 mg) was 0. The “Treatment discontinuation due to AEs” value ([2]; SAD 400 mg) was 0, the “Upper respiratory tract infection” value ([2]; SAD 400 mg) was 0 and the AEs ([2]; SAD 600 mg, any grade) was 3 (50.0). For the same molecule, the Decreased leukocyte count ([2]; SAD 600 mg, any grade) was 1 (16.7), the Decreased neutrophil count ([2]; SAD 600 mg, any grade) was 3 (50.0) and the “Increased ALT” value ([2]; SAD 600 mg, any grade) was 0. For the same molecule, the Increased blood cholesterol ([2]; SAD 600 mg, any grade) was 0, the Increased blood triglycerides ([2]; SAD 600 mg, any grade) was 0 and the Abdominal discomfort ([2]; SAD 600 mg) was 0. It also gave a Constipation ([2]; SAD 600 mg) of 0, a Decreased lymphocyte count ([2]; SAD 600 mg) of 0 and a Dermatitis allergic ([2]; SAD 600 mg) of 0. The Dyspepsia ([2]; SAD 600 mg) was 0, the “Increased AST” value ([2]; SAD 600 mg) was 0 and the Increased blood bilirubin ([2]; SAD 600 mg) was 0. It also gave an Increased blood creatinine ([2]; SAD 600 mg) of 0, a Lethargy ([2]; SAD 600 mg) of 0 and a Mouth ulceration ([2]; SAD 600 mg) of 0. For the same molecule, the Oropharyngeal pain ([2]; SAD 600 mg) was 0, the Sinus arrythmia ([2]; SAD 600 mg) was 0 and the “Treatment discontinuation due to AEs” value ([2]; SAD 600 mg) was 0. The “Upper respiratory tract infection” value ([2]; SAD 600 mg) was 0, the AEs ([2]; SAD 800 mg, any grade) was 2 (33.3) and the Decreased leukocyte count ([2]; SAD 800 mg, any grade) was 1 (16.7). For the same molecule, the Decreased neutrophil count ([2]; SAD 800 mg, any grade) was 1 (16.7), the “Increased ALT” value ([2]; SAD 800 mg, any grade) was 0 and the Increased blood cholesterol ([2]; SAD 800 mg, any grade) was 0. The Increased blood triglycerides ([2]; SAD 800 mg, any grade) was 1 (16.7), the Abdominal discomfort ([2]; SAD 800 mg) was 0 and the Constipation ([2]; SAD 800 mg) was 0. The Decreased lymphocyte count ([2]; SAD 800 mg) was 0, the Dermatitis allergic ([2]; SAD 800 mg) was 0 and the Dyspepsia ([2]; SAD 800 mg) was 0. For the same molecule, the “Increased AST” value ([2]; SAD 800 mg) was 0, the Increased blood bilirubin ([2]; SAD 800 mg) was 0 and the Increased blood creatinine ([2]; SAD 800 mg) was 0. The Lethargy ([2]; SAD 800 mg) was 0, the Mouth ulceration ([2]; SAD 800 mg) was 0 and the Oropharyngeal pain ([2]; SAD 800 mg) was 0. For the same molecule, the Sinus arrythmia ([2]; SAD 800 mg) was 0, the “Treatment discontinuation due to AEs” value ([2]; SAD 800 mg) was 0 and the “Upper respiratory tract infection” value ([2]; SAD 800 mg) was 0. For the same molecule, the Abdominal discomfort ([2]; SAD All SN1011, N = 27) was 0, the Constipation ([2]; SAD All SN1011, N = 27) was 0 and the Decreased leukocyte count ([2]; SAD All SN1011, N = 27) was 2 (7.4). For the same molecule, the Decreased lymphocyte count ([2]; SAD All SN1011, N = 27) was 0, the Decreased neutrophil count ([2]; SAD All SN1011, N = 27) was 4 (14.8) and the Dermatitis allergic ([2]; SAD All SN1011, N = 27) was 0. For the same molecule, the Dyspepsia ([2]; SAD All SN1011, N = 27) was 0, the “Increased ALT” value ([2]; SAD All SN1011, N = 27) was 1 (3.7) and the “Increased AST” value ([2]; SAD All SN1011, N = 27) was 0. The Increased blood bilirubin ([2]; SAD All SN1011, N = 27) was 0, the Increased blood cholesterol ([2]; SAD All SN1011, N = 27) was 1 (3.7) and the Increased blood creatinine ([2]; SAD All SN1011, N = 27) was 0. The Increased blood triglycerides ([2]; SAD All SN1011, N = 27) was 5 (18.5), the Lethargy ([2]; SAD All SN1011, N = 27) was 0 and the Mouth ulceration ([2]; SAD All SN1011, N = 27) was 0. The Oropharyngeal pain ([2]; SAD All SN1011, N = 27) was 0, the Sinus arrythmia ([2]; SAD All SN1011, N = 27) was 0 and the “Treatment discontinuation due to AEs” value ([2]; SAD All SN1011, N = 27) was 0. The “Upper respiratory tract infection” value ([2]; SAD All SN1011, N = 27) was 0, the serious adverse events ([3]; all parts of the study) was “No serious adverse events; also recorded: no SAEs were reported” and the “subjects who experienced AEs” value [3, 7] was 28. The “total number of AEs” value [3, 7] was 55, the safety profile [4] was “acceptable safety profile” and the safety profile [5] was “acceptable safety profile”.
